# Data reported in ChEMBL document CHEMBL5223067, “Functionalized resorcinarenes effectively disrupt the aggregation of αA66-80 crystallin peptide related to cataracts” (RSC Med Chem, 2021).
# Several values for one entry are separate records, joined by “and”; a condition that tells them apart may be missing. Equal entries are not always repeated. Activity calls are given as the source filed them. The rule behind the calls is not given here.
# What was measured:
# [1] = biological target: T1, Alpha-crystallin A chain (Homo sapiens) (UniProt P02489); assay: Inhibition of alphaA (66 to 80 residues) crystallin peptide aggregation at peptide to ligand ratio of 0.2 to 5:1 incubated for 7 days by fluorescence aggregation assay; conditions: time 7.0 day
# T1 sequence (whole entry): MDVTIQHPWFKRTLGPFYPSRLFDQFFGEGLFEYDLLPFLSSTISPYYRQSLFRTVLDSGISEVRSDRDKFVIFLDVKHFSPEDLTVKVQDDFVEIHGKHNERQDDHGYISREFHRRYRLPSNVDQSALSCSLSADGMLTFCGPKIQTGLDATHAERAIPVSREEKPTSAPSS
# Outline: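 5360 μM peptide in 10 mM Tris was mixed with receptor at 0.2:1 to 10:1 receptor:peptide ratios and incubated 7 days at 37 °C. Proteostat dye was added (1 μL per 10 μL sample) with positive/negative dye controls. Fluorescence was read at 25 °C. Triplicates; percent inhibition plotted vs log[concentration] to derive IC50.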
# [2] = biological target: T1, Alpha-crystallin A chain (Homo sapiens); assay: Inhibition of alphaA (66 to 80 residues) crystallin peptide aggregation assessed decrease in large fibrillar aggregation at 1:1 peptide to ligand ratio incubated for 7 days by transmission electron microscopy; conditions: time 7.0 day
# Outline: (§1)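 Peptide incubated with receptor at 1:1 or 5:1 ratio for 7 days at 37 °C. A 10 μL aliquot taken on day 7 was loaded onto Formvar-carbon coated 200 mesh nickel grids and allowed to absorb for 2 h. Grids were washed three times with deionized water and blotted dry. Peptide-alone control; duplicate grids per sample; imaged by TEM.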
# [3] = biological target: T1, Alpha-crystallin A chain (Homo sapiens); assay: Inhibition of alphaA (66 to 80 residues) crystallin peptide aggregation assessed as amorphous small protein aggregates at 1:1 peptide to ligand ratio incubated for 7 days by transmission electron microscopy; conditions: time 7.0 day; outline: as §1
# [4] = biological target: T1, Alpha-crystallin A chain (Homo sapiens); assay: Inhibition of alphaA (66 to 80 residues) crystallin peptide aggregation assessed as decrease in peptide-receptor complex and measured upto 2 hrs by ESI-MS analysis
# Outline: (§2)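 Peptide and host (10 mM aqueous stocks) were mixed in equal parts to 5 mM each. Mixtures were diluted in ESI buffer (50% methanol, 49% water, 1% acetic acid) and analysed by positive-mode ESI-MS, either within 2 h of mixing or after incubation for 72+ h at 37 °C followed by 100-fold dilution.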
# [5] = biological target: T1, Alpha-crystallin A chain (Homo sapiens); assay: Inhibition of alphaA (66 to 80 residues) crystallin peptide aggregation assessed as decrease in peptide-receptor complex and measured after 72 hrs by ESI-MS analysis; outline: as §2
# [6] = Binding affinity to lysine in deuterium oxide solution assessed as change in complexation induced chemical shift at 2 mM by 1H NMR analysis
# [7] = Binding affinity to arginine in deuterium oxide solution assessed as change in complexation induced chemical shift at 2 mM by 1H NMR analysis
# [8] = Binding affinity to histidine in deuterium oxide solution assessed as change in complexation induced chemical shift at 2 mM by 1H NMR analysis
# [9] = Binding affinity to aspartic acid in deuterium oxide solution assessed as change in complexation induced chemical shift at 2 mM by 1H NMR analysis
# [10] = Binding affinity to arginine in aqueous solution assessed as association constant at 1 mM by isothermal titration calorimetry
# Outline: (§3)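 ITC at 298 K: sample cell filled with one partner at 1 mM, titrant at 15 mM in syringe, computer-automated injections. Blank titrations into plain solvent subtracted to remove heats of dilution. Data fitted to a 1:1 (one-site) binding model to give K, ΔH and ΔS.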
# [11] = Binding affinity to lysine in aqueous solution assessed as association constant at 1 mM by isothermal titration calorimetry; outline: as §3
# [12] = Binding affinity to histidine in aqueous solution assessed as association constant at 1 mM by isothermal titration calorimetry; outline: as §3
# [13] = biological target: T1, Alpha-crystallin A chain (Homo sapiens); assay: Binding affinity to alphaA (66 to 80 residues) crystallin peptide in aqueous solution assessed as association constant at 1 mM by isothermal titration calorimetry; outline: as §3
# [14] = Binding affinity to arginine in aqueous solution assessed as change in enthalpy at 1 mM by isothermal titration calorimetry; outline: as §3
# [15] = Binding affinity to lysine in aqueous solution assessed as change in enthalpy at 1 mM by isothermal titration calorimetry; outline: as §3
# [16] = Binding affinity to histidine in aqueous solution assessed as change in enthalpy at 1 mM by isothermal titration calorimetry; outline: as §3
# [17] = biological target: T1, Alpha-crystallin A chain (Homo sapiens); assay: Binding affinity to alphaA (66 to 80 residues) crystallin peptide in aqueous solution assessed as change in enthalpy at 1 mM by isothermal titration calorimetry; outline: as §3
# [18] = Binding affinity to arginine in aqueous solution assessed as change in entropy at 1 mM by isothermal titration calorimetry
# Outline: (§4)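 ITC at 298 K. The sample cell holds one partner at 1 mM and the syringe holds titrant at 15 mM, added by automated injections. Titrations were run in water and in 10 mM Tris buffer pH 7.4. Blank titrations into plain solvent were subtracted to correct for heats of dilution. The data were fitted to a 1:1 (one-site) binding model to give K, ΔH and ΔS.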
# [19] = Binding affinity to lysine in aqueous solution assessed as change in entropy at 1 mM by isothermal titration calorimetry; outline: as §4
# [20] = Binding affinity to histidine in aqueous solution assessed as change in entropy at 1 mM by isothermal titration calorimetry; outline: as §4
# [21] = biological target: T1, Alpha-crystallin A chain (Homo sapiens); assay: Binding affinity to alphaA (66 to 80 residues) crystallin peptide in aqueous solution assessed as change in entropy at 1 mM by isothermal titration calorimetry; outline: as §3
# [22] = Binding affinity to arginine in aqueous solution assessed as gibbs free energy change at 1 mM by isothermal titration calorimetry; outline: as §3
# [23] = Binding affinity to lysine in aqueous solution assessed as gibbs free energy change at 1 mM by isothermal titration calorimetry; outline: as §3
# [24] = Binding affinity to histidine in aqueous solution assessed as gibbs free energy change at 1 mM by isothermal titration calorimetry; outline: as §3
# [25] = biological target: T1, Alpha-crystallin A chain (Homo sapiens); assay: Binding affinity to alphaA (66 to 80 residues) crystallin peptide in aqueous solution assessed as gibbs free energy change at 1 mM by isothermal titration calorimetry; outline: as §3
# [26] = biological target: T1, Alpha-crystallin A chain (Homo sapiens); assay: Inhibition of alphaA (66 to 80 residues) crystallin peptide aggregation assessed as decrease in average diameter size distribution at 1:1 peptide to ligand ratio incubated for 7 days by dynamic light scattering (Rvb=12000+/-1500 nm); conditions: time 7.0 day
# [27] = Binding affinity to aspartic acid in aqueous solution assessed as association constant at 1 mM by isothermal titration calorimetry; outline: as §3
# [28] = Binding affinity to aspartic acid in aqueous solution assessed as change in enthalpy at 1 mM by isothermal titration calorimetry; outline: as §3
# [29] = Binding affinity to aspartic acid in aqueous solution assessed as change in entropy at 1 mM by isothermal titration calorimetry; outline: as §4
# [30] = Binding affinity to aspartic acid in aqueous solution assessed as gibbs free energy change at 1 mM by isothermal titration calorimetry; outline: as §3
inhibition [1],inhibition [2],inhibition [3],inhibition [4],inhibition [5],Activity [6],Activity [7],Activity [8],Activity [9],Ka [10],Ka [11],Ka [12],Ka [13],deltaH [16] [kcal/mol],deltaH [17] [kcal/mol],TdeltaS [20] [kcal/mol],TdeltaS [21] [kcal/mol],deltaG [24],deltaG [25],Activity [26] [nm],SMILES,other results
Dose-Dependent Effect,Active,Active,inactive,inactive,Active,Active,inactive,inactive,3.64 10^3/M,4.45 10^3/M,3.44 10^3/M,380 10^3/M,-1.05,-3.23,3.75,4.38,-4.8 kcal/mol,-7.61 kcal/mol and -7.6 kcal/mol,3740,O=S(=O)(O)CCCc1cc(C(CCS(=O)(=O)O)c2cc(C(CCS(=O)(=O)O)c3cc(C(CCS(=O)(=O)O)c4ccc(O)cc4O)c(O)cc3O)c(O)cc2O)c(O)cc1O (centres undefined),deltaH [14]: -15.2 kcal/mol; deltaH [15]: -6.74 kcal/mol; TdeltaS [18]: -10.2 kcal/mol; TdeltaS [19]: -1.76 kcal/mol; deltaG [22]: -4.9 kcal/mol; deltaG [23]: -4.98 kcal/mol and -4.97 kcal/mol
Dose-Dependent Effect,Active,Active,Active,Active,Active,Active,Active,Active,–,–,14.9 10^3/M,2.4 10^3/M,-7.53,4.89,-1.84,9.48,-5.69 kcal/mol,-4.59 kcal/mol,202,OCCCCc1cc(C(CCCO)c2cc(C(CCCO)c3cc(C(CCCO)c4ccc(O)c(CNCc5ccccc5)c4O)c(O)c(CNCc4ccccc4)c3O)c(O)c(CNCc3ccccc3)c2O)c(O)c(CNCc2ccccc2)c1O (centres undefined),Ka [27]: 7.3 10^3/M; deltaH [28]: -1 kcal/mol; TdeltaS [29]: 2.9 kcal/mol; deltaG [30]: -3.9 kcal/mol
Dose-Dependent Effect,Active,Active,inactive,inactive,Active,Active,inactive,inactive,7.27 10^3/M,5.89 10^3/M,2.94 10^3/M,1360 10^3/M,-2.59,-8.28,6.91,0.092,-9.5 kcal/mol and -9.51 kcal/mol,-8.37 kcal/mol,1920,CCCc1cc(C(CC)c2cc(C(CC)c3cc(C(CC)c4ccc(O)c(CS(=O)(=O)O)c4O)c(O)c(CS(=O)(=O)O)c3O)c(O)c(CS(=O)(=O)O)c2O)c(O)c(CS(=O)(=O)O)c1O (centres undefined),deltaH [14]: -15.7 kcal/mol; deltaH [15]: -12.1 kcal/mol; TdeltaS [18]: -10.4 kcal/mol; TdeltaS [19]: -6.45 kcal/mol; deltaG [22]: -5.27 kcal/mol and -5.28 kcal/mol; deltaG [23]: -5.62 kcal/mol
